≈ marks a conversion by molar mass, not a printed value. Calls of active or inactive are those of the source. The calls are words filed in the database; no cut-off is given here.
What was measured:
[1] = biological target: T1, 72 kDa type IV collagenase (Homo sapiens, UniProt P08253); assay: Inhibition of human recombinant MMP2 using MOCAc-Pro-Leu-Gly-Leu-A2pr(Dnp)-Ala-Arg- NH2 as substrate preincubated for 10 mins measured after 3 hrs by fluorescence assay
Outline: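 Fluorogenic MMP-2 inhibition in TNC buffer (50 mM Tris-HCl pH 7.5, 150 mM NaCl, 10 mM CaCl2, 0.02% NaN3, 0.05% Brij-35). Enzyme stock 5 ng/mL preincubated with compound 10 min at 37 °C. Reaction started with substrate solution (10 μM), incubated 3 h at 37 °C. Read at ex 328/em 393 nm. No-enzyme blank subtracted. Batimastat positive control; 1% DMSO negative control.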
Target sequence in this assay (P08253 whole entry): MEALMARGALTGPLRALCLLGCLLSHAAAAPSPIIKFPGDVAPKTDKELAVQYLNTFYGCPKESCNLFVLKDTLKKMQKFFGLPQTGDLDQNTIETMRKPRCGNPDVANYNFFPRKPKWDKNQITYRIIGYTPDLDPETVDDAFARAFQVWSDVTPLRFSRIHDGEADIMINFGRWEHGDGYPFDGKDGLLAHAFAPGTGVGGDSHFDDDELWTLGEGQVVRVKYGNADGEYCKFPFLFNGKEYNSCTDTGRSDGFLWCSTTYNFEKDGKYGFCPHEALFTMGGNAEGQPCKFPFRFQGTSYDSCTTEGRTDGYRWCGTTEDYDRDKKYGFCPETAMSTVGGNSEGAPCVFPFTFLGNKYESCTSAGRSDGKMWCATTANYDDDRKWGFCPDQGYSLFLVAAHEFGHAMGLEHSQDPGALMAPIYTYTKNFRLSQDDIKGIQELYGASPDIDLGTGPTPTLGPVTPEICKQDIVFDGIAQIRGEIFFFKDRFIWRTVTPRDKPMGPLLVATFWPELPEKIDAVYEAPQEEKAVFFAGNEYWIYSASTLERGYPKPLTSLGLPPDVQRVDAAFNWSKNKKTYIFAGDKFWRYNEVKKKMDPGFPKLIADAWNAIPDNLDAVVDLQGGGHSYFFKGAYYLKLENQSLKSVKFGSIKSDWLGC

[2] = biological target: T2, Matrix metalloproteinase-14 (Homo sapiens, UniProt P50281); assay: Inhibition of MMP14 using MOCAc-Pro-Leu-Gly-Leu-A2pr(Dnp)-Ala-Arg- NH2 as substrate preincubated for 10 mins measured after 3 hrs by fluorescence assay
Outline: (§1)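 Fluorogenic MMP assay (modified Knight method) in TNC buffer: 50 mM Tris-HCl pH 7.5, 150 mM NaCl, 10 mM CaCl2, 0.05% Brij-35. Enzyme stock was 5 ng/mL for MMP-2 and 40 ng/mL for MT1-MMP, preincubated with sample 10 min at 37 °C. Substrate solution at 10 μM was added, then incubated 3 h at 37 °C. Fluorescence read at ex 328/em 393 nm; a no-enzyme blank was subtracted. Controls were batimastat and 1% DMSO.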

[3] = biological target: Dual specificity tyrosine-phosphorylation-regulated kinase 1A (Rattus norvegicus) (UniProt Q63470); assay: Inhibition of rat recombinant GST-fused DYRK1A expressed in Escherichia coli using [gamma-32P] ATP at 100 uM after 30 mins by scintillation counting
Outline: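 Rat DYRK1A, expressed in E. coli as a GST fusion and purified on glutathione-agarose. Assayed as for CDK1/cyclin B with 1 mg/mL myelin basic protein substrate and 15 μM [γ-32P]ATP, 30 min at 30 °C. Read by P81 filter binding and scintillation counting.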

[4] = test system: Oocyte; assay: Inhibition of starfish oocytes CDK1/cyclin B using [gamma-32P] ATP at 100 uM after 30 mins by scintillation counting; format: cell-based; settings: Asteroidea
Outline: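 Native CDK1/cyclin B from M-phase starfish oocytes, or recombinant human CDK5/p25. Assayed in buffer C (Mops pH 7.2, β-glycerophosphate, EGTA, MgCl2, DTT, vanadate) with 1 mg/mL histone H1 and 15 μM [γ-32P]ATP. Ran 30 min at 30 °C, spotted on P81 phosphocellulose, washed in dilute phosphoric acid, then scintillation counted. Blank subtracted; activity expressed as percent of no-inhibitor control.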

[5] = biological target: Cyclin-dependent kinase 5/CDK5 activator 1 (Homo sapiens, UniProt Q00535); assay: Inhibition of human recombinant CDK5/p25 using [gamma-32P] ATP after 30 mins by scintillation counting; format: protein-complex assay
Outline: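 Native-format CDK5/p25 assay in buffer C (pH 7.2 Mops, β-glycerophosphate, EGTA, MgCl2, DTT, vanadate) with 1 mg/mL histone H1 and 15 μM [γ-32P]ATP, 30 min at 30 °C. Aliquots were spotted onto P81 phosphocellulose, washed in phosphoric acid and counted.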

[6] = biological target: T3, Casein kinase I isoform alpha (Sus scrofa) (UniProt O19175); assay: Inhibition of porcine brain CK1 using RRKHAAIGpSAYSITA as substrate at 100 uM
T3 sequence (whole entry): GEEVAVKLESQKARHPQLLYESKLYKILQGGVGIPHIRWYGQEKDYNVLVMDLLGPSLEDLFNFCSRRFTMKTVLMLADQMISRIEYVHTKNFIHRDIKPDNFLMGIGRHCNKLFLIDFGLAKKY

[7] = biological target: T4, Serine/threonine-protein kinase pim-1 (Homo sapiens, UniProt P11309); assay: Inhibition of human recombinant PIM1 using [gamma-32P] ATP at 100 uM after 30 mins by scintillation counting
Outline: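 Recombinant human Pim1 assayed as for CDK1/CDK5: histone H1 substrate, 15 μM [γ-32P]ATP final, 30 °C. Read by P81 filter binding and scintillation counting; activity expressed as percent of no-inhibitor control after blank subtraction.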
Target sequence in this assay (P11309 whole entry, looked up): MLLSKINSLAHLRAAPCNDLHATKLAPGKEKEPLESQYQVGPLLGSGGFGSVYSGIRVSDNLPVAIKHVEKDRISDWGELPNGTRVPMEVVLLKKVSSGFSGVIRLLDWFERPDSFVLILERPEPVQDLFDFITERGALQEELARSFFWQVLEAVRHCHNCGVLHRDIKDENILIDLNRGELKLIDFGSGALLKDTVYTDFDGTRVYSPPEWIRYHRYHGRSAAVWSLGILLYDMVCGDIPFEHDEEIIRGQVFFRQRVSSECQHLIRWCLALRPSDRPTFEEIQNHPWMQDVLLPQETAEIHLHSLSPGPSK

[8] = Inhibition of GSK3 at 100 uM
[9] = biological target: T1, 72 kDa type IV collagenase; assay: Inhibition of human recombinant MMP2 using MOCAc-Pro-Leu-Gly-Leu-A2pr(Dnp)-Ala-Arg- NH2 as substrate at 20 ug/ml preincubated for 10 mins measured after 3 hrs by fluorescence assay; outline: as §1
[10] = biological target: T2, Matrix metalloproteinase-14; assay: Inhibition of MMP14 using MOCAc-Pro-Leu-Gly-Leu-A2pr(Dnp)-Ala-Arg- NH2 as substrate at 20 ug/ml preincubated for 10 mins measured after 3 hrs by fluorescence assay; outline: as §1
[11] = test system: Aorta; assay: Antiangiogenic activity in Fischer rat aorta fragments assessed as vessel outgrowth at 100 ug/mL after 5 days relative to PI-88; format: functional
[12] = test system: Aorta; assay: Antiangiogenic activity in Fischer rat aorta fragments assessed as vessel outgrowth at 100 ug/mL after 5 days relative to ageladine-A sulfate; format: functional
[13] = test system: Aorta; assay: Antiangiogenic activity in Fischer rat aorta fragments assessed as vessel outgrowth at 100 ug/mL after 5 days; format: functional; settings: 120 h
Outline: (§2)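 Thoracic aorta rings (1 mm cross-sections) from 3–9 month-old female Fischer rats, each embedded in fibrin gel with 5 μg/mL aprotinin. Compound added from DMSO stock, max final 100 μg/mL, six replicates; 0.1% DMSO vehicle control. Grown 5 days at 37 °C in 5% CO2, medium changed on day 4. On day 5, microvessel outgrowth was scored manually at 40× as percent of field occupied.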

[14] = test system: CAKI-1; assay: Growth inhibition of human Caki1 cells at 10 uM; format: functional; settings: read-out: GI
[15] = test system: Malme-3M; assay: Induction of cell growth in human MALME-3M cells at 10 uM; format: functional
[16] = Toxicity in human NCI-H460 cells; format: cell-based; settings: read-out: LD50 (the source's name)
Outline: (§3)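 NCI-60 human cancer cell line screen, two-stage. All lines first receive a single 10 μM dose. Selected compounds then go to a five-concentration assay spanning 100 μM to 10 nM, with 48 h exposure. LD50 (cell kill) is derived from the dose-response and kept separate from GI50 (growth retardation without cell death).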

[17] = Toxicity in human M14 cells; format: cell-based; settings: read-out: LD50 (the source's name); outline: as §3
[18] = Toxicity in human SK-MEL-5 cells; format: cell-based; settings: read-out: LD50 (the source's name); outline: as §3
[19] = Toxicity in human IGROV1 cells; format: cell-based, IGROV-1; settings: read-out: LD50 (the source's name); outline: as §3
[20] = Toxicity in human Caki1 cells; format: cell-based, CAKI-1; settings: read-out: LD50 (the source's name); outline: as §3
[21] = test system: NCI60; assay: Growth inhibition of human NCI60 cells at 1 to 10 uM; format: functional, cell-based
[22] = test system: Aorta; assay: Antiangiogenic activity in Fischer rat aorta fragments assessed as vessel outgrowth at 10 ug/mL after 5 days; format: functional; settings: 120 h; outline: as §2
[23] = test system: Aorta; assay: Antiangiogenic activity in Fischer rat aorta fragments assessed as vessel outgrowth at 1 ug/mL after 5 days; format: functional; settings: 120 h; outline: as §2
[24] = test system: Aorta; assay: Antiangiogenic activity in Fischer rat aorta fragments assessed as vessel outgrowth at 0.1 ug/mL after 5 days; format: functional; settings: 120 h; outline: as §2
[25] = test system: Aorta; assay: Antiangiogenic activity in Fischer rat aorta fragments assessed as vessel outgrowth after 5 days; format: functional, tissue-based; settings: 120 h; outline: as §2
[26] = biological target: Dual specificity tyrosine-phosphorylation-regulated kinase 1A (Homo sapiens) (UniProt Q13627); assay: Binding affinity to DYRK1A assessed as ATP binding remaining at 10 uM
Outline: (§4)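 Ambit phage-display competition binding against immobilized ATP-site ligands. Kinase-tagged T7 phage or HEK-293-expressed DNA-tagged kinases were incubated with liganded streptavidin beads and compound at 10 μM, 1 h at room temperature with shaking. After washing, retained kinase was quantified; readout is percent of control binding remaining.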

[27] = Binding affinity to DYRK2 assessed as ATP binding remaining at 10 uM; outline: as §4
[28] = biological target: Non-receptor tyrosine-protein kinase TYK2 (Homo sapiens) (UniProt P29597); assay: Binding affinity to JH domain of TYK2 assessed as ATP binding remaining at 10 uM; outline: as §4
[29] = biological target: Mitogen-activated protein kinase kinase kinase 19 (Homo sapiens) (UniProt Q56UN5); assay: Binding affinity to YSK4 assessed as ATP binding remaining at 10 uM; outline: as §4
[30] = biological target: Calcium/calmodulin-dependent protein kinase type II subunit gamma (Homo sapiens, UniProt Q13555); assay: Binding affinity to CAMK2G
Outline: (§5)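 Compounds were diluted from 40× DMSO stocks, 11 concentrations plus blank in duplicate. Incubation 1 h at room temperature with shaking in SeaBlock/PBS/Tween 20/DTT buffer, then bead wash. Kd determined; 40000 nM denotes no binding.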

[31] = biological target: Calcium/calmodulin-dependent protein kinase kinase 1 (Homo sapiens, UniProt Q8N5S9); assay: Binding affinity to CAMKK1
Outline: (§6)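 Competition binding run by Ambit. They were mixed with ligand-loaded streptavidin magnetic beads and compound (40× DMSO stocks) in SeaBlock/PBS/Tween/DTT buffer. Incubation was 1 h at room temperature, then beads were washed. KD was determined from 11 concentrations plus a blank, in duplicate. A value of 40000 nM indicates no binding.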

[32] = biological target: Calcium/calmodulin-dependent protein kinase kinase 2 (Homo sapiens, UniProt Q96RR4); assay: Binding affinity to CAMKK2; outline: as §5
[33] = biological target: Protein kinase C epsilon type (Homo sapiens, UniProt Q02156); assay: Binding affinity to PRKCE; outline: as §6
[34] = biological target: Casein kinase I isoform alpha (Sus scrofa, UniProt O19175); assay: Inhibition of porcine brain CK1 using RRKHAAIGpSAYSITA as substrate
[35] = biological target: Interstitial collagenase (Homo sapiens, UniProt P03956); assay: Inhibition of MMP1
[36] = biological target: T1, 72 kDa type IV collagenase; assay: Inhibition of MMP2
Outline: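 Fluorogenic substrate assay on MMP-2 (5 ng/mL enzyme solution) in TNC buffer (50 mM Tris-HCl pH 7.5, 150 mM NaCl, 10 mM CaCl2, 0.05% Brij-35). Enzyme preincubated with compound for 10 min at 37 °C, then substrate solution (10 μM) added. Fluorescence read at ex 328/em 393 nm after 3 h at 37 °C. An enzyme-free blank was subtracted; batimastat served as positive control and 1% DMSO as negative.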
Target sequence in this assay (P08253 whole entry): as the sequence (P08253 whole entry) above

[37] = biological target: Neutrophil collagenase (Homo sapiens, UniProt P22894); assay: Inhibition of MMP8
[38] = biological target: Matrix metalloproteinase-9 (Homo sapiens, UniProt P14780); assay: Inhibition of MMP9
[39] = biological target: Macrophage metalloelastase (Homo sapiens, UniProt P39900); assay: Inhibition of MMP12
[40] = biological target: Collagenase 3 (Homo sapiens, UniProt P45452); assay: Inhibition of MMP13
[41] = biological target: Dual specificity tyrosine-phosphorylation-regulated kinase 1A (Rattus norvegicus, UniProt Q63470); assay: Inhibition of rat recombinant GST-fused DYRK1A expressed in Escherichia coli using [gamma-32P] ATP after 30 mins by scintillation counting
Outline: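 DYRK1A purified by glutathione-agarose affinity chromatography. Product captured on P81 phosphocellulose and washed in phosphoric acid. Blank subtracted; activity expressed as % of uninhibited.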

[42] = biological target: T4, Serine/threonine-protein kinase pim-1; assay: Inhibition of human recombinant PIM1 using [gamma-32P] ATP after 30 mins by scintillation counting
Outline: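 Human recombinant Pim1 was run with histone H1 substrate under the CDK1/CDK5 conditions: 15 μM [γ-32P]ATP at 30 °C for 30 min. Phosphocellulose filter binding and scintillation counting followed. Activity was expressed as % of maximal after blank subtraction, with DMSO controls.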

Neutrophil collagenase, sequence (P22894 whole entry): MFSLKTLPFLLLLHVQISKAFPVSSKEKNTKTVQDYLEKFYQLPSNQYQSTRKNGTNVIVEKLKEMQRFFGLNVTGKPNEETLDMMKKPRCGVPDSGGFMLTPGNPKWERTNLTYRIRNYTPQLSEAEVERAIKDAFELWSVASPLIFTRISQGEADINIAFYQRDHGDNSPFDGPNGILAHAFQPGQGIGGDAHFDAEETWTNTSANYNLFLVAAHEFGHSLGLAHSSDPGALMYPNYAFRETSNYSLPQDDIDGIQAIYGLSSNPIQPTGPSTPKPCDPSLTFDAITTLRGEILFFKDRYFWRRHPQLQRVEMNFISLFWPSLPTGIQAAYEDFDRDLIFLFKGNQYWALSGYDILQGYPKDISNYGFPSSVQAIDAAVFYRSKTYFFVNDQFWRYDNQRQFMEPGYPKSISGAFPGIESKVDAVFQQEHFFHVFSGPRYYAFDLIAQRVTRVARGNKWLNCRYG
Calcium/calmodulin-dependent protein kinase kinase 1, sequence (Q8N5S9 whole entry): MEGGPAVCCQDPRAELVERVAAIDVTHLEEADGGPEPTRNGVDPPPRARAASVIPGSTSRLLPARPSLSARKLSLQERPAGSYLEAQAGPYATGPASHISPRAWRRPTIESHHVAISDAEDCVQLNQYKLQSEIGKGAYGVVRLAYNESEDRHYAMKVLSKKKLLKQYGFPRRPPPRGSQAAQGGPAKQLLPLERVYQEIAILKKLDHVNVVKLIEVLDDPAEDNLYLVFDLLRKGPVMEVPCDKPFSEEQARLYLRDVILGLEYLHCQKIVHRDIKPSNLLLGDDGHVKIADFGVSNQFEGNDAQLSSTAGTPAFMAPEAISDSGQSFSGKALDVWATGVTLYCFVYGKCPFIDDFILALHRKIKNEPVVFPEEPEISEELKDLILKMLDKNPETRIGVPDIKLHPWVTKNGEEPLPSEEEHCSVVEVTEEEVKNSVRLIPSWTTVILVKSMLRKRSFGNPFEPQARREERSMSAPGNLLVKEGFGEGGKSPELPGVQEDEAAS
Non-receptor tyrosine-protein kinase TYK2 (Homo sapiens), sequence (P29597 whole entry, the tested form may be a part): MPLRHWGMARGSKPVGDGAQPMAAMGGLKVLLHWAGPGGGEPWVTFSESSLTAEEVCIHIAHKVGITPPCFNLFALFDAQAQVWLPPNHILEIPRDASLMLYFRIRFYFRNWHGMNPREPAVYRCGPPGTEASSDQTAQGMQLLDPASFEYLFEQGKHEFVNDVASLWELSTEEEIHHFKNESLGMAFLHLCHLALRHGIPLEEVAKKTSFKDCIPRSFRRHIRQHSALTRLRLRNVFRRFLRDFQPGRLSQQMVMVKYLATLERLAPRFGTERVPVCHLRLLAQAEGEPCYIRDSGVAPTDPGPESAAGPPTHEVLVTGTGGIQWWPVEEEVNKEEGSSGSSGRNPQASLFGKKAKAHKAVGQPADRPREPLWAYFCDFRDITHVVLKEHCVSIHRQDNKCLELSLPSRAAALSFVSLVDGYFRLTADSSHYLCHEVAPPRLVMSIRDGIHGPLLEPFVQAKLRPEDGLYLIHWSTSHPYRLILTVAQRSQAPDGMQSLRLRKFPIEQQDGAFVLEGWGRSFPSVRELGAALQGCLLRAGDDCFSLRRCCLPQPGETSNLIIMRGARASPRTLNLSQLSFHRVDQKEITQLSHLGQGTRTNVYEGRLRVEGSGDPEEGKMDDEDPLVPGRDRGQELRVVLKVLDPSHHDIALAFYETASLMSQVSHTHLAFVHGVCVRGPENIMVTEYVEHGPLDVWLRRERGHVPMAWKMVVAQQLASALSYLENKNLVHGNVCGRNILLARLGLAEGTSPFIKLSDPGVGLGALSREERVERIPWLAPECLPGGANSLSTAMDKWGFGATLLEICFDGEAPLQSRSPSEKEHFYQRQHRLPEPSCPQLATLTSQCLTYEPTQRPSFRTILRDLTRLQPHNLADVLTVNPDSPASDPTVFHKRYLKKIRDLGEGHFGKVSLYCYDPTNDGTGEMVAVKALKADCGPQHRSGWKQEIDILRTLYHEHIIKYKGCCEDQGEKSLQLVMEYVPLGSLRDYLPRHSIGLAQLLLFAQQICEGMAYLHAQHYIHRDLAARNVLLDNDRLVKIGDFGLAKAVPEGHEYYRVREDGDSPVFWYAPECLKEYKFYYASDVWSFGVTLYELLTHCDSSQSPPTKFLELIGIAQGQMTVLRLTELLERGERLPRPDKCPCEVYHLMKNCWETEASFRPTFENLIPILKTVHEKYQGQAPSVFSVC
Interstitial collagenase, sequence (P03956 whole entry): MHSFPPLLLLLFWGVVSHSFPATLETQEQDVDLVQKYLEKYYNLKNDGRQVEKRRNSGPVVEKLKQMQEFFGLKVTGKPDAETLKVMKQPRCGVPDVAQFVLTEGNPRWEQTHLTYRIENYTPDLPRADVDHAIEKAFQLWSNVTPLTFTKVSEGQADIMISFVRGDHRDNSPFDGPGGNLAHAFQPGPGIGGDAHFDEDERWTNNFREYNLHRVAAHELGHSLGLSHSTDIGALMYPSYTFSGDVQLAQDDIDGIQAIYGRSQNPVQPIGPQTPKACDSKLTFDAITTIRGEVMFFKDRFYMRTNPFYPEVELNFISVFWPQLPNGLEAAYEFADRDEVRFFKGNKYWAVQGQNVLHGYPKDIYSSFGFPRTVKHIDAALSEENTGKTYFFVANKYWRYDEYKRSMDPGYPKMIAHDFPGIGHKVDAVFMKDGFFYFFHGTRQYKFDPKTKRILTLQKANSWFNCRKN
Mitogen-activated protein kinase kinase kinase 19 (Homo sapiens), sequence (Q56UN5 whole entry): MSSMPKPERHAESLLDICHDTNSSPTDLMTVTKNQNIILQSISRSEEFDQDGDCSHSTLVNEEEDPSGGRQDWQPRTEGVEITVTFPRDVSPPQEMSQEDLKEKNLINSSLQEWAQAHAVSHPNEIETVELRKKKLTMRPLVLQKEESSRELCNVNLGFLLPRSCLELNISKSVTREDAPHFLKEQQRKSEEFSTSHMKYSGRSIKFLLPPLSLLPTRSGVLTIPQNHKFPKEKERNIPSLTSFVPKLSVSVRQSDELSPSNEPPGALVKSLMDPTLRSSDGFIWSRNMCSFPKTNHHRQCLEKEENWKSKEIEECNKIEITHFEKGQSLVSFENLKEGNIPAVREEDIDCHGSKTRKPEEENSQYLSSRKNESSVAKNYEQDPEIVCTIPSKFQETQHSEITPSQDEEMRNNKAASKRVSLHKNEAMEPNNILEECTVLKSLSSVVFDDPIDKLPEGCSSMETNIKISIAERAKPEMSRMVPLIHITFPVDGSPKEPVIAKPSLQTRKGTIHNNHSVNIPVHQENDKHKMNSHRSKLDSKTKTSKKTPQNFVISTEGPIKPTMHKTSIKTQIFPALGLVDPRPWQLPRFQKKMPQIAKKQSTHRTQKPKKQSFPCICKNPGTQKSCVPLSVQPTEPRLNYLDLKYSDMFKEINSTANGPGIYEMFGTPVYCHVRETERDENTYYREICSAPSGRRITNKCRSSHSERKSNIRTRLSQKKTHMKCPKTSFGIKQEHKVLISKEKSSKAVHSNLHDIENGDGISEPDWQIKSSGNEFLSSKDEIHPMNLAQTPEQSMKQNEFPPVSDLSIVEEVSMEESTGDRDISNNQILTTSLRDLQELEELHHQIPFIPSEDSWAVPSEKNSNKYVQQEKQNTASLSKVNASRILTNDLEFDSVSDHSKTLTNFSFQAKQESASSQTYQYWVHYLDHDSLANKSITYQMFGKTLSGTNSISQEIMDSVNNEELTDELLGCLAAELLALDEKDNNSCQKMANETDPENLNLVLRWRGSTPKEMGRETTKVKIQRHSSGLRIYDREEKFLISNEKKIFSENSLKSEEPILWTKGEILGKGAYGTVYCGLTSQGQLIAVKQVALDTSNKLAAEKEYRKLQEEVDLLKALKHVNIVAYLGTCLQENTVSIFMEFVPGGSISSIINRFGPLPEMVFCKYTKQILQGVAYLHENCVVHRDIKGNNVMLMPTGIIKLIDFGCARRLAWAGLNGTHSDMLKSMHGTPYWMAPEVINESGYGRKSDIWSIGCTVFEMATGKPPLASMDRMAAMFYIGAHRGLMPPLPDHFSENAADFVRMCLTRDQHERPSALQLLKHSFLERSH

## Nc1nc2c(-c3ccc[nH]3)nccc2[nH]1
[1]
  IC50: 50.2 µM
[2]
  IC50: 8.03 µM
[3]
  inhibition: inactive
[4]
  inhibition: inactive
[5]
  IC50: 70 µM
[6]
  inhibition: inactive
[7]
  inhibition: inactive
[8]
  inhibition: inactive

## Nc1nc2c(-c3ccccn3)nccc2[nH]1
[9]
  inhibition: 22%
[10]
  inhibition: 6%
[11]
  fold change (FC): 14
[12]
  fold change (FC): 3
[13]
  inhibition at 100 µg/mL: 100%
[14]
  inhibition of growth at 10 µM: 95%
[15]
  Activity: 30%
[16]
  CC50: 25 µM
[17]
  CC50: 25 µM
[18]
  CC50: 25 µM
[19]
  CC50: 25 µM
[20]
  CC50: 25 µM
[21]
  growth inhibition (GI): Active
[22]
  inhibition at 10 µg/mL: 56%
[23]
  inhibition at 1 µg/mL: 16%
[24]
  inhibition at 0.1 µg/mL: 4%
[25]
  IC50: 8 µg/mL (≈ 37.9 µM)
[26]
  Activity: Active
[27]
  Activity: Active
[28]
  Activity: Active
[29]
  Activity: Active
[30]
  Kd: 40 µM
[31]
  Kd: 40 µM
[32]
  Kd: 40 µM
[33]
  Kd: 40 µM
[34]
  IC50: 10 µM
[7]
  inhibition: inactive
[8]
  inhibition: inactive

## Nc1nc2c(-c3cc(Br)c(Br)[nH]3)nccc2[nH]1 [AGELADINE A]
[35]
  IC50: 5.6 µM
[36]
  IC50: 3.36 µM
[37]
  IC50: 1.09 µM
[38]
  IC50: 2.21 µM
[39]
  IC50: 0.924 µM
[40]
  IC50: 1.32 µM
[1]
  IC50: 4.76 µM
[2]
  IC50: 0.56 µM
[41]
  IC50: 30 µM
[34]
  IC50: 50 µM
[42]
  IC50: 10 µM

From ChEMBL document CHEMBL2150858 (J Med Chem, 2011)
